Measurements: ChEMBL document CHEMBL1131493, “Inhibitors of farnesyl protein transferase. 4-Amido, 4-carbamoyl, and 4-carboxamido derivatives of 1-(8-chloro-6,11-dihydro-5H-benzo[5,6]- cyclohepta[1,2-b]pyridin-11-yl)piperazine and 1-(3-bromo-8-chloro-6,11- dihydro-5H-benzo[5,6]cyclohepta[1,2-b]pyridin-11-yl)piperazine” (J Med Chem, 1998)

Experiments:
[1] = biological target: geranylgeranyltransferase type-I (Rattus norvegicus, UniProt P53610+Q04631); test: Inhibition of rat Geranylgeranyl transferase (GGPT); assay type: protein-complex assay
[2] = In vivo antitumor efficacy in nude mice by injecting a dose of 25 mg/kg, as HCl salt in saline solution, iv and the total drug exposure was determined. (0-24hr); assay type: ADME, organism-based; parameters: time < 24 hr, dose 25 mg/kg, route intravenous; settings: mouse
[3] = In vivo antitumor efficacy in nude mice by injecting a dose of 25 mg/kg, as HCl salt in saline solution, perorally and the total drug exposure was determined (0-24hr); assay type: ADME, organism-based; parameters: time < 24 hr, dose 25 mg/kg, route oral; settings: mouse, po
[4] = Oral bioavailability in mouse (nude) (dose 25 mg/kg i.v.); assay type: ADME, organism-based; settings: in vivo
[5] = (§1) Maximal plasma concentration in nude mice after 25 mg/kg oral dose; assay type: ADME, organism-based; parameters: dose 25 mg/kg, route oral; settings: mouse
Mus musculus [6] = test: In vivo antitumor efficacy in nude mice by injecting a dose of 25 mg/kg, as HCl salt in saline solution, perorally and the duration of action was reported; assay type: ADME, organism-based; parameters: dose 25 mg/kg, route oral; settings: po
[7] = In vivo antitumor efficacy in nude mice by injecting a dose of 25 mg/kg, as HCl salt in saline solution, iv and the serum half-life was determined; assay type: ADME, organism-based; parameters: dose 25 mg/kg, route intravenous; settings: mouse
[8] = biological target: T1, Protein farnesyltransferase (Homo sapiens, UniProt P49354+P49356); test: Inhibition of Farnesyltransferase from Ras-CVLS or Ras-CVLL in Cos-7 monkey kidney cells; assay type: cell-based, Chlorocebus aethiops
[9] = biological target: T1, Protein farnesyltransferase; test: In vitro inhibition of farnesyltransferase farnesylation of the H-ras oncogene; assay type: protein-complex assay; parameters: Inhibition: concentration or dose not given beside the values
[10] = In vivo antitumor efficacy in nude mice 0-24 hr after intravenous dose of 25 mg/kg expressed as Area under the curve; assay type: ADME, organism-based; parameters: time < 24 hr, dose 25 mg/kg, route intravenous; settings: mouse
In short: (§2)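 Serum pharmacokinetics in nude mice or cynomolgus monkeys after oral (po) or iv dosing. Compounds were given as hydrochloride salts in 20% HPβCD unless otherwise noted. Other formulations were the hydrochloride salt in saline, the micronized free base in 20% HPβCD or corn oil (po) with saline for iv, or the hydrochloride salt in 0.4% methyl cellulose (po).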

[11] = In vivo antitumor efficacy in nude mice 0-24 hr after peroral dose of 25 mg/kg expressed as Area under the curve; assay type: ADME, organism-based; parameters: time < 24 hr, dose 25 mg/kg, route oral; settings: nude, mouse, po; in short: as §2
[12] = Oral bioavailability in mouse (nude) (dose of 25 mg/kg); assay type: ADME, organism-based; settings: in vivo; in short: as §2
[13] = as §1; assay type: ADME, organism-based; parameters: dose 25 mg/kg, route oral; settings: mouse; in short: as §2; remark: listed apart in the source
Mus musculus [14] = test: In vivo antitumor efficacy after peroral dose of 25 mg/kg in mice expressed as duration for which compound was present above IC50; assay type: ADME, organism-based; parameters: dose 25 mg/kg, route oral; settings: po; in short: as §2
[15] = In vivo antitumor efficacy in nude mice by injecting a dose of 25 mg/kg iv and serum half-life was determined; assay type: ADME, organism-based; parameters: dose 25 mg/kg, route intravenous; settings: mouse; in short: as §2

SMILES | IC50 [1] [µM] | IC50 [8] [µM] | IC50 [9] [µM] | also measured
CN1CCC(CC(=O)N2CCN([C@@H]3c4ccc(Cl)cc4CCc4cc(Br)cnc43)CC2)CC1 | > 38 | – | – | –
O=C(Cc1ccccn1)N1CCN(C2c3ccc(Cl)cc3CCc3cccnc32)CC1 (stereo not given) | > 46 | – | – | –
CNC(=O)N1CCC(CC(=O)N2CCN(C3c4ccc(Cl)cc4CCc4cc(Br)cnc43)CC2)CC1 (stereo not given) | > 35 | 0.75 | 0.05 | AUC at 24 h [2]: 9900 ng·h/mL; AUC at 24 h [3]: 33300 ng·h/mL; bioavailability [4]: 100%; Cmax [5]: 80 µM; Time above IC50 (Mus musculus [6]): 4 h; half-life [7]: 30 min
O=C(Cc1ccc[n+]([O-])c1)N1CCN(C2c3ccc(Cl)cc3CCc3cccnc32)CC1 (stereo not given) | – | – | – | AUC at 24 h [10]: 12300 ng·h/mL; AUC at 24 h [11]: 11000 ng·h/mL; bioavailability [12]: 89%; Cmax [13]: 12 µM; Time above IC50 (Mus musculus [14]): 4 h; half-life [15]: 36 min
O=C(Nc1cccnc1)N1CCN([C@H]2c3ccc(Cl)cc3CCc3cccnc32)CC1 | – | 7.3 | 0.46 | –
CN1CCC(CC(=O)N2CCN([C@H]3c4ccc(Cl)cc4CCc4cc(Br)cnc43)CC2)CC1 | > 38 | – | – | –
O=C(Oc1cccnc1)N1CCN(C2c3ccc(Cl)cc3CCc3cccnc32)CC1 (stereo not given) | – | 3 | 0.5 | –
COCC[C@H]1CN(C2c3ccc(Cl)cc3CCc3cc(Br)cnc32)CCN1C(=O)Cc1cc[n+]([O-])cc1 (stereo not given in full) | – | < 0.25 | 0.034 | AUC at 24 h [11]: 19900 ng·h/mL; Cmax [13]: 9 µM; Time above IC50 (Mus musculus [14]): 7 h
CN(C)c1ccc(CC(=O)N2CCN(C3c4ccc(Cl)cc4CCc4cccnc43)CC2)cc1 (stereo not given) | 42 | – | – | –
O=C(Nc1cccnc1)N1CCN(C2c3ccc(Cl)cc3CCc3cccnc32)CC1 (stereo not given) | > 46 | 4.8 | – | –
O=C(CC1CCNCC1)N1CCN(C2c3ccc(Cl)cc3CCc3cc(Br)cnc32)CC1 (stereo not given) | > 38 | 0.17 | 0.072 | AUC at 24 h [2]: 27200 ng·h/mL; AUC at 24 h [3]: 17600 ng·h/mL; bioavailability [4]: 65%; Cmax [5]: 3 µM; Time above IC50 (Mus musculus [6]): 24 h; half-life [7]: 120 min
O=C(/C=C/c1cccnc1)N1CCN(C2c3ccc(Cl)cc3CCc3cccnc32)CC1 (stereo not given) | > 50 | – | 2.6 | –
O=C(Nc1ccncc1)N1CCN(C2c3ccc(Cl)cc3CCc3cccnc32)CC1 (stereo not given) | > 40 | – | – | –
O=C(Cc1ccncc1)NCCNC1c2ccc(Cl)cc2CCc2cccnc21 (stereo not given) | – | – | 25.8 | –
O=C(Oc1ccc[n+]([O-])c1)N1CCN(C2c3ccc(Cl)cc3CCc3cccnc32)CC1 (stereo not given) | – | – | 3.1 | –
O=C(c1cccc2ncccc12)N1CCN(C2c3ccc(Cl)cc3CCc3cccnc32)CC1 (stereo not given) | – | – | – | Inhibition [9]: 15%
O=C(Cc1cc[n+]([O-])cc1)N1CCN([C@H]2c3ccc(Cl)cc3CCc3cccnc32)CC1 | – | 5 | 0.49 | AUC at 24 h [11]: 15500 ng·h/mL; AUC at 24 h [2]: 21500 ng·h/mL; bioavailability [12]: 72%; Cmax [13]: 10 µM; Time above IC50 (Mus musculus [14]): 4 h; half-life [15]: 48 min
CC(C)(C)OC(=O)N1CCC(C(=O)N2CCN(C3c4ccc(Cl)cc4CCc4cccnc43)CC2)CC1 (stereo not given) | – | – | – | Inhibition [9]: 20%
O=C(Nc1ccccc1)N1CCN(C2c3ccc(Cl)cc3CCc3cccnc32)CC1 (stereo not given) | > 40 | – | 1.09 | –
O=C(Cc1ccccc1)N1CCN(C2c3ccc(Cl)cc3CCc3cccnc32)CC1 (stereo not given) | – | 12 | – | –
O=C(Cc1cccnc1)N1CCN(C(=O)c2ccc(Cl)cc2)CC1 | – | – | – | Inhibition [9]: 32%
O=C(Nc1ccc[n+]([O-])c1)N1CCN(C2c3ccc(Cl)cc3CCc3cccnc32)CC1 (stereo not given) | – | – | 2.2 | –
CC(C)(C(=O)N1CCN(C2c3ccc(Cl)cc3CCc3cc(Br)cnc32)CC1)c1ccc[n+]([O-])c1 (stereo not given) | – | 2.2 | 0.38 | AUC at 24 h [10]: 25000 ng·h/mL; AUC at 24 h [11]: 11700 ng·h/mL; bioavailability [12]: 47%; Cmax [13]: 11 µM; Time above IC50 (Mus musculus [14]): 4 h; half-life [15]: 36 min
O=C(Nc1ccc[n+]([O-])c1)N1CCN(C2c3ccc(Cl)cc3CCc3cc(Br)cnc32)CC1 (stereo not given) | – | 3.6 | 0.24 | –
Clc1ccc2c(c1)CCc1cccnc1C2N1CCN(CCc2cccnc2)CC1 (stereo not given) | – | – | – | Inhibition [9]: 23%
O=C(Oc1ccc[n+]([O-])c1)N1CCN(C2c3ccc(Cl)cc3CCc3cc(Br)cnc32)CC1 (stereo not given) | – | 6 | 0.28 | –
CC(C)(C)OC(=O)NCC(=O)N1CCN(C2c3ccc(Cl)cc3CCc3cccnc32)CC1 (stereo not given) | – | – | 4.8 | –
CC(=O)N1CCC(CC(=O)N2CCN(C3c4ccc(Cl)cc4CCc4cccnc43)CC2)CC1 (stereo not given) | – | 2.7 | 0.87 | –
